# Results published in publication PMC3662250 (Synlett : accounts and rapid communications in synthetic …, 2010).
# Molecular target: human ΔF508-CFTR (Homo sapiens, UniProt P13569, DEL508-508)
# Experiment: ΔF508-CFTR corrector activity assay
# Assay type: cell-based
# Conditions: comparison with bithiazole 27 of earlier studies
# Method in brief: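 FRT cells expressing ΔF508-CFTR, with FRT-null cells as counter-screen. Cells were PBS-washed, then incubated 20 min with forskolin (20 µM) plus genistein (50 µM). Fluorescence (ex 500, em 535 nm) was read 2 s baseline, then 12 s after adding PBS with 137 mM Cl− replaced by I−. Initial slope was extrapolated from an exponential fit of the final 11.5 s. Controls were DMSO vehicle, a bithiazole corrector and CFTRinh-172 inhibition.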
smiles,measurement,value
Cc1cccc(Nc2ncnc3onc(-c4ccc(F)cc4)c23)c1C [Compound 7],Vmax compared with s-cis locked bithiazole 27,greater Vmax value
